High-throughput results deposited in PubChem BioAssay by several laboratories.
Compounds with a hit are over-represented: about 2.3% of the library has one in this group of screens.
Mcl1-Noxa inh: Mcl-1/Noxa interaction inhibition | TR-FRET Mcl-1/Noxa peptide binding, 2 h | inhibition, % at 21.7 µM | hit rate 1.5% among 220,000 | AID 1022;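 active means compounds that cut the protein-peptide binding signal by more than 50% relative to plate controls in a single-dose test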;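 further: His-tagged Mcl-1 with rhodamine Noxa BH3 peptide and terbium anti-His antibody; 0% = Mcl-1 plus Noxa peptide wells and 100% = peptide-only wells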
Mcl1 Bid PPI: Mcl-1/Bid interaction inhibition. TR-FRET Mcl-1/Bid-Dy647 peptide binding, 1536-well. hit rate 0.97% among 220,000. AID 1021. inhibition, % at 21.7 µM;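 active means compounds that cut the binding signal by more than half at the single screening dose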;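 further: His-tagged Mcl-1 with europium anti-His antibody binding Bid BH3 peptide; 0% = Mcl-1 plus peptide wells and 100% = peptide-only wells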
Bim-Mcl-1: disrupts Bim peptide binding to human Mcl-1; Q07820; Bead-based flow cytometry, Bim peptide-Mcl-1 binding; inhibition, % at 10 µM; hit rate 0.1% among 190,000; AID 1009; in the data active means inhibition above about 40%;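 further: 0% = no compound tracer wells and 100% = peptide blocker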
MCL1 BIM primary: disrupts human MCL1 binding to BIM-BH3 peptide | Q07820 | GST-MCL1 / FITC-Bim-BH3 fluorescence polarization | inhibition, % at 10.9 µM | hit rate 0.68% among 320,000 | AID 2057;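 active means inhibition above the mean inhibition of all tested compounds plus 3 SD, set per campaign, cut at about 40% in these data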;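 further: 0% = DMSO wells and 100% = unlabeled Bim-BH3 peptide control; higher means more loss of mP so more displacement of Bim peptide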
Pemphigus Ab inh: inhibitors of pemphigus antibody binding to human desmoglein-3 | binding (percent of control), % at 10 µM | DSG3-coupled beads, scFv-anti-DSG3-GFP binding, flow cytometry; stronger effect = lower value | hit rate 0.48% among 310,000;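 active means binding more than 3 SD below its plate's average and above zero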
Target sequence (P32926 whole entry, looked up): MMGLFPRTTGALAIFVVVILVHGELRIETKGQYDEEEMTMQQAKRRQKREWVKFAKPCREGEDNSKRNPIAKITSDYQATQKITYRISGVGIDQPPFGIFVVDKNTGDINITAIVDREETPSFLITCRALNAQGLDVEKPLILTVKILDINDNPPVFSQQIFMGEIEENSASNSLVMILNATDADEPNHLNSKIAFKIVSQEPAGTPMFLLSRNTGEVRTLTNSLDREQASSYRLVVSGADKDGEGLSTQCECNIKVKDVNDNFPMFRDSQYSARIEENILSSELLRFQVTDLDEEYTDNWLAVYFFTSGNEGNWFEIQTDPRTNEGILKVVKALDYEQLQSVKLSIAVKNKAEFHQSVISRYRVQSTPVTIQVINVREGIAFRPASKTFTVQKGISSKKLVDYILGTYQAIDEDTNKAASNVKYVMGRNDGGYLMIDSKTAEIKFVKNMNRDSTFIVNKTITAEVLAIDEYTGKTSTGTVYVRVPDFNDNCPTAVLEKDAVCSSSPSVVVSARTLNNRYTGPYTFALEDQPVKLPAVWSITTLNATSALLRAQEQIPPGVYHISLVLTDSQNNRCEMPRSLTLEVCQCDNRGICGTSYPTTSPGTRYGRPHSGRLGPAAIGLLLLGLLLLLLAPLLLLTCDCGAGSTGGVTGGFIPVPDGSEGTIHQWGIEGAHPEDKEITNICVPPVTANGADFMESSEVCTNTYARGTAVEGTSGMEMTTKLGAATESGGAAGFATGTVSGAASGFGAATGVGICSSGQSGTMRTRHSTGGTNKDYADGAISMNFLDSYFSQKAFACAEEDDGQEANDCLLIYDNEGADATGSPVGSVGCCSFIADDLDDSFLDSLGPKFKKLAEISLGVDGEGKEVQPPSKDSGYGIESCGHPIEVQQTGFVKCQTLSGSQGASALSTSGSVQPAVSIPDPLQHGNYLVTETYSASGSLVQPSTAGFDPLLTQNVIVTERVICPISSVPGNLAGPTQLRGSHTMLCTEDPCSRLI
T cell HTS: T cell immune modulation candidate; hit rate 0.068% among 330,000; AID 2052; response (vesicle binding), % at 7 µM; 2C CD8+ T cell-vesicle binding, flow cytometry; stronger effect = lower value;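 active means response, share of CD8 T cells binding vesicles, and their 90th percentile fluorescence all below set limits, cut at about 80% in these data, passing the limit was not always enough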;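 further: values below 100% mean blocked vesicle binding to the CD8+ T cells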
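Test system: purified 2C TCR transgenic mouse naive CD8+ T cells. Probe or stimulus: QL9-peptide-loaded Drosophila micro-vesicles bearing Ld, ICAM-1 and B7-1. Incubation: binding step 1.5 h, 37 °C, antibody labelling 20 min, ice. Measured by: flow cytometry of vesicle-bound cells.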
The depositor's hits bear a star; i = inactive; · = no result shown.

SMILES	Mcl1-Noxa inh	Mcl1 Bid PPI	Bim-Mcl-1	MCL1 BIM primary	Pemphigus Ab inh	T cell HTS
CCCCn1c(N)c(N(CC(C)C)C(=O)CSc2nn(-c3ccc(F)cc3)c(=S)s2)c(=O)[nH]c1=O	·	·	·	·	101.6	·
O=C(O)CN1C(=O)/C(=C\c2cccc(OCc3ccc(Cl)cc3Cl)c2)SC1=S	·	·	·	·	127.3	181.8
CC(C)(C)C(=O)Nc1ccc(N2CCCC2)cc1	56.5*	-54.9	-1.0	10.8	105.7	300.0
CN1C[C@@H]2[C@@H]3C(=O)N(Cc4ccccc4)C(=O)[C@@H]3[C@](C)(C1=O)N2C(=O)c1ccc(Br)cc1	·	·	·	·	99.0	·
Cc1cc(C)n(CC(=O)NNC(=O)c2ccc(OC(F)(F)F)cc2)n1	·	·	·	·	122.7	511.1
CC1CN(C2CCN(S(=O)(=O)Cc3ccccc3)CC2)CC(C)O1 (centres undefined)	13.5	50.9*	0.0	-9.3	89.6	476.8
CN1CCN(c2cc(N3CCN(C(=O)c4ccco4)CC3)c3c4c(onc24)-c2ccccc2C3=O)CC1	·	·	·	43.4*	97.5	i
COCCn1c(C)cc(C(=O)CN2C(=O)C(=O)N(CCC3=CCCCC3)C2=O)c1C	·	·	·	·	98.0	·
CN1CCN(c2ccc([N+](=O)[O-])cc2/C=N/NC(=O)c2ccc(F)cc2)CC1	74.6*	0.3	-1.0	·	102.2	·
COCCn1c(C)cc(C(=O)CN2C(=O)NC3(CCCCCCC3)C2=O)c1C	·	-33.1	-6.0	-3.1	103.2	0.0*
COCCCN=C1NN=C(c2cc(C)n(Cc3ccco3)c2C)CS1	16.9	-42.1	-2.0	2.7	104.3	151.6
NC(=S)NN=Cc1c[nH]c2nccnc12	·	·	·	·	94.8	·
O=c1oc(-c2ccccc2)nc2c1cnn2-c1ccccc1	-18.1	-2.0	-4.0	-3.1	102.0	248.8
O=C(NC1CCOc2ccccc21)C1CCCC1 (centres undefined)	·	·	·	-22.4	113.1	185.3
Cn1c(C(=O)OCC(=O)NCc2cccs2)cc2sccc21	1.6	1.1	1.0	1.2	40.2*	·
COc1ccc(/C=N/n2cncn2)cc1Cn1cc([N+](=O)[O-])cn1	23.7	-1.8	·	1.5	109.0	740.6
CSCCOC(=O)c1[nH]c2c(c1C)C(=O)CC(c1ccco1)C2 (centres undefined)	58.2*	-38.0	0.0	9.7	106.6	151.3
O=C(Nc1ccc2c(c1)OCO2)c1cnccn1	2.2	-42.6	-1.0	-3.1	94.8	603.0
O=C(CSc1ccc(F)cc1)NCC1(N2CCOCC2)CCCCC1	·	·	·	3.4	104.2	343.0
COc1ccc(C2(c3ccc(OC)cc3)NC(=O)N(CC(=O)Nc3ccc(N4CCOCC4)cc3)C2=O)cc1	·	·	·	-1.7	3.0*	182.1
Cc1c(CN(C)C(=O)C2CCC(=O)N(Cc3ccccc3F)C2)[nH]c2ccccc12 (centres undefined)	·	·	·	·	109.9	·
O=C(CCC(=O)c1cccs1)Nc1ccc(N2CCCCC2)cc1	57.1*	-51.1	-1.0	4.0	102.2	875.5
C=CCn1c(SCC(=O)c2ccc(O)c(O)c2)nnc1-c1cccc(C)c1	·	·	·	24.2	101.5	418.8
C#CCOCCOCCOCCNc1nc(N2CCN(C(=O)[C@H](CCCCN)n3cc(C(N)CC(C)C)nn3)CC2)nc(N2CCN(C(=O)[C@H](CCC(=O)O)n3cc(C(N)[C@H](C)CC)nn3)CC2)n1 (some centres undefined)	36.8	82.4*	-2.0	2.5	105.6	415.2
COc1ccccc1C(=O)NCCC(=O)Nc1cccc(S(=O)(=O)N2CCCC2)c1	·	·	·	-11.5	100.6	580.6
SMILES	Mcl1-Noxa inh	Mcl1 Bid PPI	Bim-Mcl-1	MCL1 BIM primary	Pemphigus Ab inh	T cell HTS
COc1ccc(CNC(=O)c2ccc(S(=O)(=O)N3CC(C)CC(C)C3)cc2)cc1OC (centres undefined)	·	·	·	·	104.7	·
Cc1occc1C(=O)N/N=C/c1ccc(N(C)C)cc1	36.9	74.4*	·	9.8	98.4	209.0
CC(=O)Nc1ccc(S(=O)(=O)N2CCC(C(N)=O)(N3CCCCC3)CC2)cc1	·	·	·	2.6	38.4*	144.9
CCOC(=O)N1CCN(Cc2cn3ccccc3n2)CC1	8.2	56.1*	-6.0	1.9	·	273.5
COc1cc(-c2c(C(C)=O)c(C)nc3c2C(=O)c2ccccc2-3)cc(OC)c1OC	·	·	·	·	94.7	·
O=C(O)CC12CC3CC(C1)CC(n1ncc(NCc4ccccc4Cl)c(Cl)c1=O)(C3)C2	18.8	56.6*	·	-7.5	100.5	125.7
CC(=O)c1sc(NC(=O)COc2ccccc2)nc1C	6.2	-22.0	0.0	-4.3	99.3	513.9
CCCCN(C(=O)CSCC(=O)Nc1ccc(OC)cc1)c1c(N)n(CC(C)C)c(=O)[nH]c1=O	·	·	·	·	99.9	·
CC(=O)C1=C(C)NC(SCC(=O)c2ccc(F)cc2)=C(C#N)C1CC(C)C (centres undefined)	52.2*	-15.7	-9.0	7.5	95.3	364.7
CC(C)C(=O)OCC(=O)NCc1ccccc1Cl	12.7	-16.0	-1.0	9.6	112.2	273.2
N#CC1=C(N)N(c2ccc(F)cc2)C2=C(C1c1ccc(O)cc1)S(=O)(=O)CC2 (centres undefined)	89.5*	30.4	21.0	·	105.3	·
CCOC(=O)c1c(N)sc(N)c1C(=O)OCC	69.1*	-28.2	-5.0	17.5	94.0	254.8
CCOc1ccc(C(=O)Nc2nnc(NC(=S)Nc3ccccc3)s2)cc1	27.4	-31.4	64.0*	3.0	·	681.0
CCN(Cc1ccccc1)c1ccc(/C=N/N2CCOCC2)cc1	64.4*	-45.9	-1.0	9.7	102.8	393.3
CCSc1nnc(NC(=O)CSc2nnc(CNC(=O)c3ccccc3F)o2)s1	5.3	-28.4	-1.0	9.1	53.9*	239.8
O=C(Nc1cccc(/C=C/c2ccccn2)c1)c1ccc(-n2cncn2)c([N+](=O)[O-])c1	·	·	·	-1.4	103.2	203.5
Cc1ccc(S(=O)(=O)Nc2ccc(N(C)C)cc2)cc1	73.4*	-3.1	0.0	9.7	98.7	339.9
O=C(CNC(=S)NC(=O)c1ccccc1Br)c1ccccc1	-4.7	-45.0	-3.0	5.2	6.1*	209.7
O=C(COC(=O)c1n[nH]c(=O)c2ccccc12)Nc1ccccc1	·	·	·	·	95.9	·
COc1ccc(N2CCN(S(=O)(=O)c3ccc4c(c3)NC(=O)C(C)S4)CC2)cc1 (centres undefined)	·	·	·	5.3	·	334.4
O=C(CN1CCN(c2cccc(Cl)c2)CC1)NC1CCCc2ccccc21 (centres undefined)	·	·	·	-5.0	107.2	260.2
CC1=C(C(=O)N2CCOCC2)CC(CC(=O)NC2CCCCC2)C(=O)N1Cc1ccc(F)cc1 (centres undefined)	·	·	·	·	99.3	·
Cc1cccc(NC(=O)COC(=O)CN2C(=O)C3CCCCC3C2=O)c1C (centres undefined)	·	·	·	·	102.8	·
CCN(CC(=O)Nc1ccccc1C(F)(F)F)C(=O)CCOc1ccc(C)cc1	·	·	·	-7.9	102.2	511.0
Cn1nc(-c2ccc(Cl)cc2)c2cc(C(=O)NCCN3CCOCC3)sc21	11.3	94.0*	3.0	0.2	111.2	200.5
COc1ccc(N=Nc2ccc(O)c3ncccc23)cc1	-1.6	72.9*	·	11.1	95.2	291.6
CCC(CC)C(=O)Nc1cccc(C(=O)Nc2ccc(S(N)(=O)=O)cc2)c1	-1.0	-39.0	0.0	0.0	98.3	177.4
